Assay results as given in paper PMC3329777 (The Journal of Organic Chemistry, 2010).
≈ marks a conversion by molar mass, not a printed value. Where two headings read alike, the source gives them in different places.

Key:
DU145 (prostate) cells = test: Cell proliferation assay; type: cell-based, human
Method in brief: (§1)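 DU145, PC3 and MDA-MB-231 lines only. Cells came from ATCC frozen stocks. PC3 was grown in F12K, DU145 and MDA-MB-231 in DMEM, all with 10% FBS plus penicillin/streptomycin. Equal cell numbers were seeded and held at 37 °C, 5% CO2 until log phase. Medium was then replaced with test compound (0–30 μM) for 48 h, then removed and plates frozen at -80 °C. After thawing to rt, CyQuant reagent was added and fluorescence read at 485/530 nm. Eight replicates per concentration; values are cell-number increase versus untreated controls, mean ± SE.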

[1] = tested on: PC3, DU145, MDA-MB-231 and Jurkat cells; test: Antiproliferative activity against four human tumor cell lines; type: cell-based
[2] = tested on: Jurkat (T-cell leukemia) cells; test: MTS cytotoxicity assay, Jurkat cells; type: cell-based; conditions: Homo sapiens, 24 h, read-out: IC50 Jurkat
Method in brief: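 Jurkat line: cells were kept in RPMI-1640 with 10% fetal bovine serum and penicillin-streptomycin (100 U/mL / 100 μg/mL) at 37 °C, humidified 5% CO2. They were seeded at 2,000 cells/well in 96-well plates. After 24 h they were exposed to a range of test compound concentrations for […]. Growth was measured by MTS reagent with absorbance at 490 nm, expressed relative to compound-free controls, mean ± SE.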

PC3 (prostate) cells = test: Cell proliferation assay; type: cell-based, human
Method in brief: as §1

[3] = tested on: MDA-MB-231 (breast) cells; test: Cell proliferation assay; type: cell-based, human
Method in brief: as §1

[4] = Decomposition of polysulfanes with hydroxide ion, monitored by HPLC; type: physicochemical; conditions: 6A-F 2.5 mM, methanol/water 99.9:0.1, after 1 hr
Method in brief: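 Test polysulfane mixture (2.5 mM) with acetanilide internal standard (0.25 mM) was treated with NaOH (0.625, 1.25, 1.875 or 2.5 mM) in methanol. After 1 h of equilibration, samples were analysed by reversed-phase C18 HPLC at 1 mL/min, rt, with UV at 254 nm. Elution used a methanol/water gradient of 15→95% methanol over 30 min, held 15 min.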

[5] = Ethanethiol-induced desulfuration; type: physicochemical
[6] = cited from earlier work
[7] = Intrinsic solubility determination; type: physicochemical
[8] = room temperature, equilibrium time 24 h, average of three measurements

SMILES	Polysulfanes and elemental sulfur distribution (HPLC, internal standard = 100) ([4]; 0.25 hydroxide ion equivalents)	Polysulfanes and elemental sulfur distribution (HPLC, internal standard = 100) ([4]; 0.5 hydroxide ion equivalents)	Polysulfanes and elemental sulfur distribution (HPLC, internal standard = 100) ([4]; 0.75 hydroxide ion equivalents)	Polysulfanes and elemental sulfur distribution (HPLC, internal standard = 100) ([4]; 1.0 hydroxide ion equivalents)	other results
Sc1ccccc1S [1,2-Benzenedithiol]					IC50 (DU145 (prostate) cells; Homo sapiens, DU-145, 48 h, read-out: IC50 DU145): > 30 µM; Inhibition of proliferation of DU145 cells (DU145 (prostate) cells; at concentrations of 10 μM and above, 48 h): ~ 40%; Toxicity to the cancer cell lines (in words) [1]: nontoxic; IC50 [2]: 60 µM; Effect on growth of PC3 cells (PC3 (prostate) cells; 48 h): stimulated the growth; IC50 PC-3 (PC3 (prostate) cells; 48 h incubation, 0–30 μM, 96-well plates): No effect; Effect on proliferation of MDA-MB-231 cells ([3]; 48 h): minimal effect; IC50 ([3]; Homo sapiens, MDA-MB-231, 48 h, read-out: IC50 MDA-MB-231): > 30 µM
COCCOCCOCCNC(=O)c1ccc2c(c1)SSS2 [Compound 6A, N-(2-(2-(2-Methoxyethoxy)ethoxy)ethyl)benzo[d][1,2,3]trithiole-5-carboxamide]	10.9	13.2	14.2	14.2	
COCCOCCOCCNC(=O)c1ccc2c(c1)SSSSS2 [Compound 6C, N-(2-(2-(2-Methoxyethoxy)ethoxy)ethyl)benzo[f][1,2,3,4,5]pentathiepine-7-carboxamide]	362.4	289.2	222.9	163.9	Time of ethanethiol-induced desulfuration ([5]; in aqueous methanol): ~ 2 min; Time of ethanethiol-induced desulfuration ([5]; in benzene): 4 h
COCCOCCOCCNC(=O)c1ccc2ssssssc2c1 [Compound 6D, N-(2-(2-(2-methoxyethoxy)ethoxy)ethyl)benzo[g][1,2,3,4,5,6]hexathiocine-8-carboxamide]	2.3	2.1	1.8	1.5	
COCCOCCOCCNC(=O)c1ccc2c(c1)SSSSSSS2 [Compound 6E, N-(2-(2-(2-Methoxyethoxy)ethoxy)ethyl)benzo[h][1,2,3,4,5,6,7]heptathionine-9-carboxamide]	3.0	2.8	4.7	1.6	
COCCOCCOCCNC(=O)c1ccc2c(c1)SSSSSSSSS2 [Compound 6F, N-(2-(2-(2-Methoxyethoxy)ethoxy)ethyl)benzo[j][1,2,3,4,5,6,7,8,9]nonathiacyclo-undecine-11-carboxamide]	2.1	3.7	3.8	3.1	
[S] [Compound S8, Elemental sulfur]	12.3	23.1	26.7	32.4	Solubility in ethanol [6]: 0.51 mg/mL (≈ 15.9 mM); Solubility in water [6]: 0.0004 mg/mL (≈ 0.0125 mM); Fold lower solubility by comparison to 6A-F [7]: ~ 50 fold; Solubility in methanol [7, 8]: 0.33 ± 0.03 mg/mL (≈ 10.3 mM); Solubility in water [7, 8]: 0.00014 ± 2e-05 mg/mL (≈ 0.00437 mM)
